The source of these data is PubChem BioAssay AID1943 (The Scripps Research Institute Molecular Screening Center, 2009).

About 500 (31%) of roughly 1,600 compounds were called active. This excerpt belongs to a sample that is enriched for actives. A number with no mark means an inactive call.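 How the source made its calls: active means inhibition above the mean of all tested compounds plus 3 SD, cutoff set per campaign (cut at about 36% in these data); inactive means the rest.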

The subject of the assay is Hepatitis C virus NS3 helicase. Nature of the assay: HCV NS3 helicase inhibitors, retest, confirmation, biochemical, Cy5 molecular beacon fluorescence, triplicate (AID 1943). As to conditions: NS3 helicase DNA unwinding, at 10.9 µM, stronger effect = higher value. Put shortly: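 assay system = HCV NS3 helicase | medium = MOPS buffer pH 6.5 with MgCl2, DTT, Tween20 and BSA | compound dosing = single nominal final dose of 10.9 µM, DMSO vehicle | incubation = reads at 0 and 60 min post-ATP, 25 °C | detection = Cy5 fluorescence | read-out = % inhibition of unwinding | repeats = triplicate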
For the compound `COc1ccc(N2C(=O)/C(=C/c3ccco3)C(=O)NC2=S)cc1`, the inhibition is 82% (active).

Turning to `O=C1CC(=O)N(Cc2ccccc2)C(=O)N1CCCCCCN1C(=O)CC(=O)N(Cc2ccccc2)C1=O`, the inhibition was 55.3% (active).

In the case of `CC(C)n1c(=O)c(C=Nc2ccc(Br)cc2)c(O)n(Cc2ccco2)c1=O`, the inhibition is 1.92%.
